SENP1 inh: human SENP1 catalytic domain inhibitors, primary screen, biochemical, FRET, uHTS; Sentrin-specific protease 1 (Homo sapiens), Q9P0U3; recombinant SENP1 catalytic domain, CyPet-SUMO1-YPet FRET cleavage; inhibition, % at 10 µM; hit rate 0.21% among 360,000;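 active means inhibition at least 30% at 10 µM, raw YFP signal under a set limit, fluorescence ratio 0.5 to 1.5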;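 further: 0% = enzyme with DMSO and 100% = no enzyme wells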
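Assay system: hSENP1 catalytic domain, recombinant. Amount: SENP1 enzyme, 20 pM final. Schedule: 50 min reaction, RT, dark. Technique: FRET, CFP and YFP emission. Control set: no-enzyme wells low, DMSO-plus-enzyme wells high control.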
FAS-TE inh: FAS thioesterase domain inhibitors, primary screen, biochemical, fluorescence intensity, uHTS | recombinant FAS-TE, OMFH fluorogenic substrate, fluorescence endpoint | AID 602261, 2012 | inhibition, % at 15 µM | hit rate 0.67% among 360,000 | Fatty acid synthase (Homo sapiens), P49327;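 active means compounds whose normalised, plate-corrected inhibition of enzyme fluorescence in the single-dose primary screen is 50% or more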;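 further: 0% = DMSO with enzyme and 100% = substrate without enzyme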
ADAM10 inh: human ADAM10 inhibitors, primary screen, biochemical, QFRET, HTS; inhibition, % at 7 µM; hit rate 0.62% among 370,000; recombinant ADAM10, EDANS/DABCYL FRET peptide cleavage, 3 h;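 active means inhibition above a per-campaign cutoff equal to the mean of compounds falling between control-based bounds plus 3 SD, cut at about 20% in these data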;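 further: 0% = DMSO wells while the 100% control is not disclosed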
Target sequence (O14672 214-748 limits assumed): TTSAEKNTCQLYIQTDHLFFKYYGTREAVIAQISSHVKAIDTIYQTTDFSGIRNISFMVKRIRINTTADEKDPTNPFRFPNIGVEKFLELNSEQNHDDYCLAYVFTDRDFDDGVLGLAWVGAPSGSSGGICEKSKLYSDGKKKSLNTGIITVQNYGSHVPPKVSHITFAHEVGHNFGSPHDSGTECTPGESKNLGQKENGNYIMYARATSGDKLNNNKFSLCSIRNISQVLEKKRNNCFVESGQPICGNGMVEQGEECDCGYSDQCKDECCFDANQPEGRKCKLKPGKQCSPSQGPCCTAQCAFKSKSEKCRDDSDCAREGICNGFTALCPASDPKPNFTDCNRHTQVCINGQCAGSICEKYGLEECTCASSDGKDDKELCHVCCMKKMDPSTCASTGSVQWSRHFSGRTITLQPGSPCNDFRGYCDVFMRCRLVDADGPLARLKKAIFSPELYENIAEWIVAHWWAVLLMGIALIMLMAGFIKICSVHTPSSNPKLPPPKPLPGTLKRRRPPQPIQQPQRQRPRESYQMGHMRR
ADAM17 inh: ADAM17 inhibitors, primary screen, biochemical, QFRET | Disintegrin and metalloproteinase domain-containing protein 17 (Homo sapiens), P78536 | recombinant ADAM17, EDANS/DABCYL FRET peptide cleavage | inhibition, % at 6.95 µM | hit rate 0.83% among 370,000;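 active means inhibition above the mean of compounds lying between control limits plus 3 SD, set per campaign, cut at about 8.5% in these data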;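 further: 0% = DMSO-only wells as the low control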
FAS-TE inh conf: FAS thioesterase domain inhibitors, confirmation, biochemical, fluorescence intensity, single concentration; shares compounds with FAS-TE inh; recombinant FAS-TE, OMFH fluorogenic substrate; inhibition, % at 15 µM; hit rate 45% among 2,300; AID 624325, 2012;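 active means compounds inhibiting the enzyme by at least 50% at 15 µM in any one of the replicates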;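 further: 0% = enzyme with DMSO only and 100% = wells lacking enzyme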
* = called active by the depositor; i = inactive; . = no result shown. The list is not random: actives were taken first. Their share in the collection is about 1.9%.

SMILES | SENP1 inh | FAS-TE inh | ADAM10 inh | ADAM17 inh | FAS-TE inh conf
Nc1ccc2c(c1)Cc1cc(Cl)c(Cl)cc1-2 | -7.0 | 10.3 | -10.9 | 0.5 | .
C#CCNC(=O)C[C@H]1C(=O)N(CCc2ccc(Cl)cc2)C2=CCCC[C@@]21C(=O)OCC | . | . | -2.7 | -1.7 | .
COc1ccc(-c2cc(=O)oc3c(C)c(OCc4nn[nH]n4)ccc23)cc1 | 2.0 | 61.8* | -30.2 | -8.6 | 69.3*
Cc1onc(-c2ccc(Cl)cc2)c1-c1ccn(S(=O)(=O)c2cccc(Cl)c2)n1 | . | . | 4.2 | 4.9 | .
N#C/C(=C/c1ccc2c(c1)OCO2)C(=O)NCCc1c[nH]c2ccccc12 | -2.3 | 52.0* | . | . | 33.8
O=C(Nc1nc2cc(Cl)ccc2s1)C1CCCN(S(=O)(=O)c2cccc3cccnc23)C1 (configuration not stated) | -32.0 | 69.1* | . | . | 13.6
COc1ccccc1NC(=O)OC1CCC12CCCCC2 (configuration not stated) | . | . | -10.9 | -3.1 | .
CC(C)OC(=O)/C(C#N)=C/c1ccc(-c2ccc(SC(F)F)cc2)o1 | -27.7 | 61.4* | -10.5 | -3.4 | 9.4
COc1ccccc1NS(=O)(=O)c1cc(NC(=O)c2ccccc2C)ccc1N1CCOCC1 | 1.3 | 53.3* | 17.5 | 0.5 | 14.9
CCS(=O)(=O)c1ncc(Cl)c(C(=O)Nc2ccc(S(=O)(=O)N(C)c3ccccc3)cc2)n1 | -0.2 | 47.3 | -2.9 | -5.1 | .
C=CCNC(=O)/C(=C\c1ccc(OC)cc1)NC(=O)c1ccc([N+](=O)[O-])cc1 | 10.3 | 75.7* | -4.3 | -2.3 | 83.0*
COCc1[nH]nc2c1C(c1ccc(C)cc1)NC2=O (configuration not stated) | . | . | -9.1 | 1.4 | .
COC(=O)C1=C(C)N(Cc2cccc(C(F)(F)F)c2)C(=NCC2CC2)NC1c1cccc(C(F)(F)F)c1 (configuration not stated) | . | . | 0.3 | 0.7 | .
Cc1c(CC(=O)O)c(=O)oc2c(C)c(OCc3nn[nH]n3)ccc12 | -1.7 | -5.3 | i | -199.8 | .
CN1CCCCC(NC(=O)c2c(F)cccc2F)C1=O (configuration not stated) | . | . | -11.2 | -6.7 | .
COc1ccc(NC(=O)c2cccc(S(=O)(=O)N(C)c3ccccc3)c2)cn1 | 0.9 | 1.3 | 3.6 | 7.2 | .
Cn1ncc2c(Nc3ccc(Br)cc3)nc(Nc3ccc(Br)cc3)nc21 | -13.6 | 50.2* | -1.3 | -7.7 | 32.1
C[C@@H]1CN([C@H](C)CO)C(=O)c2cc(NS(=O)(=O)c3ccccc3)ccc2O[C@@H](C)CCCCO[C@@H]1CN(C)Cc1ccc(Cl)c(Cl)c1 | . | . | -1.4 | -2.3 | .
Cc1ccc(NC(=O)c2cc([N+](=O)[O-])ccc2N2CCCC2)cc1 | -9.2 | 66.2* | 2.4 | -3.5 | 42.0*
CC(=O)O[C@@H]1C[C@H]2C(C)(C)C(=O)C=C[C@]2(C)[C@H]2CC[C@@]3(C)[C@H](c4ccoc4)OC(=O)[C@H]4O[C@]43[C@@]21C | 2.1 | 50.8* | 6.9 | 7.6 | 28.9
Cc1ccc(-n2c(SCC(=O)Nc3ccc4c(c3)OCCO4)nnc2-c2ccccn2)cc1 | . | . | 3.0 | -2.3 | .
Nc1nnnn1/N=C/c1ccccc1OCc1ccc(Cl)cc1Cl | 1.0 | 1.6 | 7.3 | -0.2 | .
COc1ccc(N2CCN(C(=O)CN(c3ccccc3)S(=O)(=O)c3ccc(OC)cc3)CC2)cc1 | 0.6 | 12.9 | 0.0 | -0.9 | .
Cc1c(Br)c([N+](=O)[O-])nn1CC(=O)Nc1ccc(C(C)C)cc1 | -1.7 | 73.4* | 13.0 | 7.9 | 59.0*
NC(=O)[C@H]1CC2(CC(c3cccc(NC(=O)CC(c4ccccc4)c4ccccc4)c3)=NO2)CN1C(=O)C(c1ccccc1)c1ccccc1 (some centres not stated) | 0.7 | 67.3* | 19.3 | 12.8* | 22.0
SMILES | SENP1 inh | FAS-TE inh | ADAM10 inh | ADAM17 inh | FAS-TE inh conf
N#Cc1cccc(-c2ccccc2C(=O)NC2CCCCN(Cc3ccc(Cl)cc3)C2=O)c1 (configuration not stated) | . | . | -0.7 | -0.8 | .
Cc1ccc(S(=O)(=O)NN=C2CCC(C(C)(C)C)CC2)cc1[N+](=O)[O-] (configuration not stated) | 1.2 | 66.9* | . | . | 46.8*
Cc1cc(NC(=O)COC(=O)c2ccc(OC(F)(F)F)cc2)no1 | 0.8 | -5.6 | -14.3 | -3.8 | .
Cc1ccc(S(=O)(=O)c2nnn3c2nc(NCCCN2CCCC2=O)c2ccccc23)cc1C | 1.8 | 70.9* | -28.6 | -11.7 | 69.1*
O=C(Nc1cccc(Cl)c1N1CCOCC1)c1cc([N+](=O)[O-])ccc1N1CCOCC1 | -0.6 | 20.4 | 5.9 | -1.6 | .
CCOC(=O)N1C(=O)C[C@](Sc2ccc(OC)cc2)(C(=O)N2CCCC2)[C@H]1c1ccc(OC)cc1 | . | . | -4.3 | -2.0 | .
Cc1ccc(C)c(OCCC(=O)Nc2cc(S(=O)(=O)N3CCCCC3)ccc2C)c1 | 2.2 | 19.1 | -7.9 | -0.1 | .
CC(/C=N\NC(=O)CSc1nnc(-c2ccc(Br)cc2)n1-c1ccccc1)=C\c1ccco1 | . | . | -7.9 | -0.8 | .
Cc1ccc([N+](=O)[O-])cc1NC(=O)C(Sc1ccccc1)c1ccccc1 (configuration not stated) | 2.1 | 81.5* | 8.0 | 2.2 | 85.2*
CC(C)(C)c1ccc(C(=O)N2CCC2(C)C(=O)Nc2cccc(C#N)c2)cc1 (configuration not stated) | -0.8 | 64.8* | 6.0 | 4.7 | 65.7*
CC1(C)CC(=O)C=C(c2ccc(-c3cnn(Cc4ccccc4)c3)cc2)C1=O | 15.7 | 59.8* | -33.7 | -11.6 | 70.7*
Cc1cc(-c2ccccc2)nc(N/N=C/c2ccc([N+](=O)[O-])cc2)n1 | -4.8 | 67.3* | 3.2 | 1.0 | 46.3*
CC(=O)N[C@@H]1C[C@@H]2O[C@H](CO)CC[C@@H]2O[C@@H]1CCc1ccc(-c2ccc(F)cc2)cc1 | . | . | -1.3 | -0.3 | .
COc1cccc(N(C)C(=O)[C@@H](C)[C@@H](O)c2ccc(C(C)=O)cc2)c1 | . | . | -1.6 | -2.5 | .
Cc1c(OCc2nn[nH]n2)ccc2c(-c3ccccc3)cc(=O)oc12 | -1.2 | 76.1* | -35.1 | -17.0 | 86.0*
CCN1Cc2c(/C=C/c3ccccc3)nc3ccc(OC)cc3c2N(c2cccc(Cl)c2)C1 | -23.5 | 76.6* | -47.4 | -20.5 | 85.0*
COc1ccc(C(=O)COC(=O)c2cc(S(=O)(=O)N3CCCCC3)ccc2N2CCOCC2)c(OC)c1 | 3.0 | 73.1* | -1.6 | -1.4 | 3.4
CC1C(=O)N(Cc2ccc(F)cc2)c2ccccc2N1C(=O)c1c(F)cccc1F (configuration not stated) | -0.5 | 17.1 | 8.4 | 3.3 | .
CCN1C(=O)[C@@H]2[C@@H](c3ccc(-c4ccc5c(c4)OCO5)c(OC)c3)N3CCCC[C@@]3(C(=O)OC)[C@@H]2C1=O | -0.5 | 53.3* | -8.1 | -3.1 | 17.2
COc1ccc2cc3cc(C(=O)N4CCN(C5CCCCC5)CC4)oc3nc2c1 | -3.4 | 0.2 | . | . | .
COc1ccc(S(=O)(=O)N2CCCCC2)cc1NC(=O)c1ccc2ccccc2n1 | -1.8 | 52.8* | -1.9 | -3.9 | 7.2

Assay outcomes from PubChem BioAssay.
